Series [1] deals with Primary HUVECs. The series can be described thus: HUVEC proliferation without VEGF165. The series is classed as cell-based. The conditions noted are these: Homo sapiens, 72 h, read-out: IC50, cell proliferation. The method, boiled down: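 HUVECs grown in F-12 with 10% FBS, 18 U/mL heparin and 30 μg/mL ECGS. Seeded at 10,000 cells/well in triplicate and left to adhere overnight, then starved 24 h in 0.1% FBS. Test compound at 0.8, 3, 11.8, 46.8 and […] in 0.1% FBS, with no VEGF165 added. MTS absorbance read at 490 nm after 72 h. IC50 = concentration halving absorbance versus control.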

A further series has as its system HCT-116. The series can be described thus: Cancer cell proliferation assay. The format is cell-based. Particulars: Homo sapiens, HCT-116, 72 h, read-out: IC50, cell proliferation.
The test system of series [2] is VEGF165-induced HUVEC cell lines. The experiment in a line: VEGF165-induced HUVEC proliferation. The series is classed as cell-based. The conditions noted are these: Homo sapiens, 72 h, read-out: IC50, cell proliferation.
A further series relates to BxPC-3. The experiment in a line: Cancer cell proliferation assay. The series is classed as cell-based. Particulars: Homo sapiens, BXPC-3, 72 h, read-out: IC50, cell proliferation.
For another series, the system named is A549. The experiment in a line: Cancer cell proliferation assay. The series is classed as cell-based. The conditions noted are these: Homo sapiens, A549, 72 h, read-out: IC50, cell proliferation.
Another series concerns MV-4-11. The experiment in a line: Cancer cell proliferation assay. The format is cell-based. The conditions noted are these: Homo sapiens, MV4-11, 72 h, read-out: IC50, cell proliferation.
A further series deals with A375. The series can be described thus: Cancer cell proliferation assay. The format is cell-based. Particulars: Homo sapiens, A-375, 72 h, read-out: IC50, cell proliferation.
A short description of series [3]: Body weight and tolerability in xenograft mice. The format is in vivo, mouse.
Series [4] relates to VEGF165-induced Primary HUVECs. The experiment in a line: VEGF165-induced HUVEC proliferation. The series is classed as cell-based. Particulars: Homo sapiens, 72 h, read-out: IC50, cell proliferation.
In a further series the test system is HT-29. The experiment in a line: Cancer cell proliferation assay. The format is cell-based. Particulars: Homo sapiens, HT-29, 72 h, read-out: IC50, cell proliferation.
For series [5], the system named is microvessel density (CD31). The series can be described thus: Microvessel density by CD31 immunofluorescent staining in xenograft models. The format is in vivo, mouse. Particulars: for microvessel density (MVD), CD31 staining: mouse xenograft models. The method, boiled down:
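Xenograft tumor paraffin sections (8 μm) rehydrated and treated 30 min in Tris/EDTA, then blocked with PBS/0.3% Triton X. Primary rabbit anti-mouse CD31 (1:100) at 4°C overnight. Secondary Alexa Fluor 488 goat anti-rabbit IgG (1:50) for 2 h. MVD quantified from fluorescence images: five slides, four ×200 fields each.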

The test system of another series is 786-O. The experiment in a line: Cancer cell proliferation assay. The series is classed as cell-based. The conditions noted are these: Homo sapiens, 786-0, 72 h, read-out: IC50, cell proliferation.
The subject of series [6] is choroidal neovascularization. The experiment in a line: Matrigel-induced choroidal neovascularization model. The format is in vivo. The conditions noted are these: rat, days 10-20 after Matrigel injection, n = 6. The method, boiled down: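 Rats anesthetized with ketamine (40 mg/kg IP) and xylazine (6 mg/kg IP), then given a subretinal injection of 1.2 μL Matrigel diluted 3:1 with PBS. Test compound at 10 or 30 mg/kg on days 10–20 after injection; controls untreated. Rats perfused with PBS, DiI and 4% paraformaldehyde. Eyes cut in 100 μm serial sections and viewed by confocal microscopy. CNV area = summed section width × thickness. Mean ± SD; ANOVA/t test.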

A further series concerns the target FLT3 (Homo sapiens, UniProt P36888). The experiment in a line: KINOMEscan competition kinase binding assay.
Another series deals with CNV lesions. The conditions noted are these: laser-induced CNV rat model; oral administration; cited from earlier work.
For series [7] the following is noted: compared with other TKIs; cited from earlier work.
Series [8] relates to Primary HUVECs. The experiment in a line: In vitro HUVEC tube formation assay. Particulars: at both 50 and 100 nM; VEGF165 30 ng/mL, 3 h. The format is cell-based, human.
In a further series the test system is MV-4-11 xenograft tumors. The series can be described thus: Mouse xenograft tumor growth. The format is in vivo. The conditions noted are these: oral. A digest of the protocol:
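Male athymic BALB/c nude mice, 6 weeks old, injected subcutaneously with 5 × 10⁶ MV-4-11 cells in the flank next to the right forelimb. […] Oral dosing at various doses for 3–4 weeks. Percent tumor growth inhibition calculated. Study repeated twice. Mean ± SD; ANOVA/t test.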

The test system of a further series is KDR, FLT3, and C-Kit. The series can be described thus: KINOMEscan IC50 compared with sunitinib. The format is binding, human.
Series [9] has as its system KDR phosphorylation of HUVECs. The series can be described thus: VEGF-induced KDR phosphorylation of HUVECs. The format is cell-based, human. The conditions noted are these: Figure S1.
The target of another series is C-Kit (Homo sapiens, UniProt P10721). The experiment in a line: KINOMEscan competition kinase binding assay.
The next series has as its system ABCG2. Particulars: cited from earlier work.
The subject of another series is HT-29 xenograft tumors. The experiment in a line: Mouse xenograft tumor growth. The format is in vivo. Particulars: HT-29-cell-derived xenograft models; oral. A digest of the protocol: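 Two-step HT-29 xenograft in BALB/c nude mice. First, 5 × 10⁶ cells injected subcutaneously and grown to 100–300 mm³. Tumors then excised, minced into 1 mm³ pieces and implanted in the flank of new mice, then grown to 100–300 mm³. […] Oral dosing for 3–4 weeks. Percent tumor growth inhibition calculated. Study repeated once.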

The next series has as its target PDGFRβ (Homo sapiens, UniProt P09619). The series can be described thus: KINOMEscan competition kinase binding assay.
The next series concerns A549 xenograft tumors. The series can be described thus: Mouse xenograft tumor growth. Particulars: dose-dependent (abstract only). The format is in vivo.

pIC50: −log10 of the molar value.

Sequence of PDGFRβ (P09619 33-1106): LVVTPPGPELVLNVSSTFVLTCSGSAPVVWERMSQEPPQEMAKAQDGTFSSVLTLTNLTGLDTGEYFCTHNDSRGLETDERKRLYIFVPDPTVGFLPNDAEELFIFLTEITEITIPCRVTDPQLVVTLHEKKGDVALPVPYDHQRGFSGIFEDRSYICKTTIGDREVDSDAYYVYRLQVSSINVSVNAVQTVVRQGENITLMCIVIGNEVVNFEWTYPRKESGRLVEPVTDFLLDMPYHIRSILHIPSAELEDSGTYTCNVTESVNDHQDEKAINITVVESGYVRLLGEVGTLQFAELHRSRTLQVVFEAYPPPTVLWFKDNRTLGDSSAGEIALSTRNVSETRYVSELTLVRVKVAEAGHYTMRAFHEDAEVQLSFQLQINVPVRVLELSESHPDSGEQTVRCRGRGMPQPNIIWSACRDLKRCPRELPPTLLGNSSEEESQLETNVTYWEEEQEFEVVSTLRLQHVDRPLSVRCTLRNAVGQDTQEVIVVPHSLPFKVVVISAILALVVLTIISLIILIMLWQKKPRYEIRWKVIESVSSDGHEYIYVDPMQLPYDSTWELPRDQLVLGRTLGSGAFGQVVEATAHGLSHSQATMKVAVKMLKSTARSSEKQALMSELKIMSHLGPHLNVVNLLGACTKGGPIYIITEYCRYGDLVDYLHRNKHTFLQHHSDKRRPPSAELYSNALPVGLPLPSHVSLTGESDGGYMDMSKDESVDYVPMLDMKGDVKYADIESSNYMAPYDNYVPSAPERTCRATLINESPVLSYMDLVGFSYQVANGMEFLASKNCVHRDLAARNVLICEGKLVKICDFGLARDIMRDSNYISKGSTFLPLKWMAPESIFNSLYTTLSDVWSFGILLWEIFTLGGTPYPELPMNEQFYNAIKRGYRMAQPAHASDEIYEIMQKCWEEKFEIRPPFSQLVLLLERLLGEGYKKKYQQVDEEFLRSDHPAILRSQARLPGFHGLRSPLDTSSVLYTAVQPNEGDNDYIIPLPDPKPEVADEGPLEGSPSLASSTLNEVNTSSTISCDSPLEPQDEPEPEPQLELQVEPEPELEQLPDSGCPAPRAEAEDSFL
Sequence of C-Kit (P10721 26-976): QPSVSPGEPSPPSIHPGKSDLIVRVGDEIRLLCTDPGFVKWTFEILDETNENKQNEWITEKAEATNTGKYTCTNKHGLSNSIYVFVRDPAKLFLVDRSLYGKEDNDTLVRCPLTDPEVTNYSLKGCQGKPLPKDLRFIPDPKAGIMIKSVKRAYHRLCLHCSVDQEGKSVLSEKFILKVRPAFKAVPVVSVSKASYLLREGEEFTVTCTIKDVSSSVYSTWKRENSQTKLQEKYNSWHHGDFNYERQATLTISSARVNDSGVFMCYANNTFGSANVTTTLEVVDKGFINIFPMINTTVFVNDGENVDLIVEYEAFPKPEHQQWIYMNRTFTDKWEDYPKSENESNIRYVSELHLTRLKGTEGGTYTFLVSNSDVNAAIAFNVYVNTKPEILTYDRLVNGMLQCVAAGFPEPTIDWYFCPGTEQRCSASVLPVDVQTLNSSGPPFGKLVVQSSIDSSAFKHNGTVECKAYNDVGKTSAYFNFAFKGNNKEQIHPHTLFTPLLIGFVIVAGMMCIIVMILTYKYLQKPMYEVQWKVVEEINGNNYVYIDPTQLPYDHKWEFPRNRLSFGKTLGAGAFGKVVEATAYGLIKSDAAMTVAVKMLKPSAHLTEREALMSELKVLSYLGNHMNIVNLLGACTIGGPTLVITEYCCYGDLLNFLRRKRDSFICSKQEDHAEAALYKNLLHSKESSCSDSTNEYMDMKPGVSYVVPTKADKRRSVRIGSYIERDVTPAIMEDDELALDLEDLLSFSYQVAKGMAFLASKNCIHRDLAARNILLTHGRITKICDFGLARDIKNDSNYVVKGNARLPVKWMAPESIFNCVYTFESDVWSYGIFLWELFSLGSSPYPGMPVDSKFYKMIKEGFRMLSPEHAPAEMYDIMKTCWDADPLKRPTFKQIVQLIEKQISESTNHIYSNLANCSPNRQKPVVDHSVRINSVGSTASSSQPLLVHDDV
Sequence of FLT3 (P36888 27-993): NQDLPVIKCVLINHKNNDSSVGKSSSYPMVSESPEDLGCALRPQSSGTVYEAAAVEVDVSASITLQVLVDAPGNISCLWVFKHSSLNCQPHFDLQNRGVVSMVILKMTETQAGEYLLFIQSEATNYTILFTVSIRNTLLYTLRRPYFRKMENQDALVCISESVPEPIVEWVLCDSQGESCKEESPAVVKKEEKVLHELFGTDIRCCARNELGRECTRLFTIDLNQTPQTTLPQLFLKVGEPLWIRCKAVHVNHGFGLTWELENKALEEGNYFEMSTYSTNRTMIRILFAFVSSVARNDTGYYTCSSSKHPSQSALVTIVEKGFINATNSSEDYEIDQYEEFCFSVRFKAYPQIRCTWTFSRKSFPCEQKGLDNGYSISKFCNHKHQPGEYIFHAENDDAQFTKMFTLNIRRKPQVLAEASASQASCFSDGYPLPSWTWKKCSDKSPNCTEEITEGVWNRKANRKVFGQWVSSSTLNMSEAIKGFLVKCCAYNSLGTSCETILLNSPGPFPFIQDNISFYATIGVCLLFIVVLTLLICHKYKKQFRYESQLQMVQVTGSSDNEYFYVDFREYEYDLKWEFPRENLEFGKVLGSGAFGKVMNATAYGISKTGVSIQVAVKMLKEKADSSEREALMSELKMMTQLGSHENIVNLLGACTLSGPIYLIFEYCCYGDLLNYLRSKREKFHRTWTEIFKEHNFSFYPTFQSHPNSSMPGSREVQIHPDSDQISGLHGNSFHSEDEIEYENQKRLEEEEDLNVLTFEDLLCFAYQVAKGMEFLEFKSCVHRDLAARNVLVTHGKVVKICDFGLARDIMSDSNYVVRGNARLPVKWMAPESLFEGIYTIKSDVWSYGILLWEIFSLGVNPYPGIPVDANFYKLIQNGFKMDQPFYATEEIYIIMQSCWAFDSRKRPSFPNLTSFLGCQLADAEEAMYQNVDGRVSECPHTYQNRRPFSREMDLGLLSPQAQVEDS

`CN[C@@H]1C[C@H]2O[C@@](C)([C@@H]1OC)n1c3ccccc3c3c4c(c5c6ccccc6n2c5c31)C(=O)NC4` [Staurosporine, reference compound]: the pIC50 in the series with Primary HUVECs [1] is 8.09.

Regarding `CCN(CC)CCNC(=O)c1c(C)[nH]c(/C=C2\C(=O)Nc3ccc(F)cc32)c1C` [Sunitinib, reference compound], the pIC50 is 5.60 with HCT-116; 7.40 in series [2]; 5.30 in the series with BxPC-3; 5.35 in the series on A549; 7.83 in the series on MV-4-11; 5.54 in the series with A375. In addition, the pIC50 in [4] was 7.90; in the series with HT-29 it was 5.35; with 786-O, 5.22. For the same compound, the body weight loss result in [3] (40 mg/kg qd) is “severe body weight loss”. In [5], the “microvessel density (MVD), CD31 staining” value is “significantly inhibited”.

Consider `Cc1[nH]c(/C=C2\C(=O)Nc3ccc(F)cc32)c(C)c1C(=O)N[C@H]1CCN(C(=O)N(C)C)C1` [Vorolanib], for which the CNV area is 493.58 ± 317.17 × 10^3 μm^2 in [6] (10 mg/kg) and 357.70 ± 276.97 × 10^3 μm^2 in series [6] (30 mg/kg). Moreover, the pIC50 was 9.20 on FLT3; less than 5.05 with HCT-116; 7.19 in series [2]; less than 5.05 in the series on BxPC-3; less than 5.05 in the series with A549; 6.85 in the series on MV-4-11. The pIC50 in the series on A375 was less than 5.05; in the series on Primary HUVECs [1], less than 5.70; in [4] it was 7.03; with HT-29, less than 5.05; at C-Kit, 9.85; at PDGFRβ, 9.89. Also, the pIC50 with 786-O was less than 5.05. Further, the CNV lesions entry in the series on CNV lesions is listed as “could reduce CNV lesions”. The half-life result in series [7] is reported as “shorter half-life”. Also, the tissue accumulation result in [7] was “limited tissue accumulation”. Also, the “VEGF165-induced tube formation of HUVECs” value in the series with Primary HUVECs [8] is reported as “inhibited the VEGF165-induced tube formation of HUVECs, in vitro, with inhibitory strengths comparable with that of sunitinib”. Also, in series [3] (orally administered vorolanib), the “body weight loss / toxicity” value is “no obvious body weight loss or other significant toxicity observed”. Further, the tumor growth inhibition entry in the series on MV-4-11 xenograft tumors (10 mg/kg bid) is “began to show significant inhibition”. In addition, the tumor regression entry in the series with MV-4-11 xenograft tumors (80 mg/kg bid) is on record as “tumors completely disappeared”. Besides, in the series on KDR, FLT3, and C-Kit, the “IC50 fold lower than those of sunitinib” value is 4.7- to 15.4 fold. The “VEGF-induced KDR phosphorylation of HUVECs” value in series [9] was “inhibited the VEGF-induced KDR phosphorylation of HUVECs”. Besides, the “drug efflux function of ABCG2” value with ABCG2 was “inhibition of the drug efflux function of ABCG2”. The efficacious dose with HT-29 xenograft tumors is on record as 40–160 mg/kg bid. The “microvessel density (MVD) inhibitory activity” value in series [5] (high-dose vorolanib 160 mg/kg twice daily [bid]) was “comparable with sunitinib”. Besides, in [5], the “microvessel density (MVD), CD31 staining” value was “suppressed the MVD of the mouse in a dose-dependent manner”. The tumor growth entry in the series on A549 xenograft tumors was “inhibited tumor growth”.

Source of the values: publication PMC8861424 (Molecular Therapy Oncolytics, 2022).
